Experimental findings from ChEMBL document CHEMBL1765024, “Fluorescent cyclin-dependent kinase inhibitors block the proliferation of human breast cancer cells” (Bioorg Med Chem, 2011) are described below.

SMILES strings stand for the structures. Activity calls are given as the source filed them. No cut-off for these calls is given here.

Series [1] deals with MCF7. Put plainly: Cell cycle arrest in human MCF7 cells assessed as accumulation at G2/M phase at 5 to 10 uM after 16 to 40 hrs using propidium iodide staining by flow cytometry. Format: functional, cell-based. Put shortly: (§1)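 Asynchronous cells were treated with 5 or 10 µM compound or DMSO for 24 h (also 16 and 40 h). They were trypsinized, washed in PBS and fixed/permeabilized in 70% ethanol. Staining was with RNase and propidium iodide for 30 min in the dark at room temperature, followed by flow cytometry. Phase percentages are given minus DMSO control; mean of triplicates.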
(A flow cytometer gives signals particle by particle.)

Series [2] deals with MDA-MB-231. Put plainly: Induction of apoptosis in human MDA-MB-231 cells assessed as decrease in caspase 7 protein level at 10 uM after 48 hrs by Western blotting. The series is classed as functional, cell-based.
The target in series [3] is T1, Cyclin-dependent kinase 5/CDK5 activator 1 (Homo sapiens) (UniProt Q00535+Q15078). Conditions: at 0.1 µM.
Series [4] has as its system MCF7. Put plainly: Antiproliferative activity against human MCF7 cells expressing estrogen receptor after 48 hrs by WST-1 assay. The series is classed as functional, cell-based. Conditions: MCF7, 48 h. The method, boiled down: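 Cells seeded at 3000/well in DMEM with 10% FBS and left 24 h. Compounds in DMSO were serially diluted in medium (1–100 µM) and added in triplicate. WST-1 was read 48 h after addition: 2–3 h incubation, absorbance at 450 nm with 630 nm reference. IC50 interpolated from log concentration versus fraction surviving; mean (SEM) of triplicate experiments.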
For orientation: Formazan colour is commonly taken as a measure of viable cells.

For series [5], the system named is MDA-MB-231. Put plainly: Induction of apoptosis in human MDA-MB-231 cells assessed as aberrant gross morphological changes at 10 uM after 48 hrs using propidium iodide staining by confocal microscopic analysis. The series is classed as functional, cell-based.
The test system of series [6] is MDA-MB-231. The series can be described thus: Cell cycle arrest in human MDA-MB-231 cells assessed as accumulation at sup G1 phase at 5 to 10 uM after 24 hrs using propidium iodide staining by flow cytometry. The series is classed as functional, cell-based. Put shortly: as §1
Series [7] addresses T1, Cyclin-dependent kinase 5/CDK5 activator 1 (Homo sapiens). The conditions noted are these: at 0.1 µM. The source holds these as a separate data set.
The test system of series [8] is MCF7. Put plainly: Antiproliferative activity against human MCF7 cells expressing estrogen receptor after 72 hrs by WST-1 assay. Format: functional, cell-based. Conditions: MCF7, 72 h. Put shortly:
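MCF-7 and its P-glycoprotein-overexpressing MDR subline CL 10.3 were grown in DMEM with 10% heat-inactivated FBS. Compounds in DMSO were serially diluted in medium and given to cells for 72 h. Read-out was WST-1 reduction (450 nm, 630 nm reference). IC50 interpolated from log concentration versus fraction surviving; mean (SEM) of triplicates. Ratio is CL 10.3 IC50 over MCF-7 IC50.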

Series [9] has as its system MCF7. The series can be described thus: Induction of apoptosis in human MCF7 cells assessed as viable cells at 10 uM after 24 hrs using annexinV-propidium iodide staining by flow cytometry (reference value: 70.32%). The series is classed as functional. The conditions noted are these: MCF7, 24 h, read-out: Activity.
The test system of series [10] is MCF7. Put plainly: Induction of apoptosis in human MCF7 cells assessed as late apoptotic cells at 10 uM after 24 hrs using annexinV-propidium iodide staining by flow cytometry (reference value: 13.35%). Format: functional.
Series [11] has as its system MCF7. Put plainly: Drug uptake in human MCF7 cell cytoplasm at 10 uM after 3 to 24 hrs using propidium iodide staining by two-photon confocal microscopy. Format: ADME, cell-based. The conditions noted are these: mcf7, 10 µM.
Series [12] has as its system MDA-MB-231. The series can be described thus: Induction of apoptosis in human MDA-MB-231 cells assessed as induction of PARP cleavage at 10 uM after 48 hrs by Western blotting. The series is classed as functional, cell-based. The method, boiled down: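 MDA-MB-231 cells were treated with vehicle or 10 µM compound for 48 h (and 72 h). Lysates were cleared and protein measured by BCA. Equal protein was run on 10% SDS–PAGE and transferred to PVDF, blocked in 5% milk overnight, and probed 2 h with anti-Bcl-2, Bax or PARP. HRP secondary was applied for 1 h, with ECL detection.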
For orientation: A western blot detects proteins with antibodies after separation by electrophoresis.

In series [13] the test system is MDA-MB-231. The series can be described thus: Cell cycle arrest in human MDA-MB-231 cells assessed as accumulation at G2/M phase at 5 to 10 uM after 24 hrs using propidium iodide staining by flow cytometry. The series is classed as functional, cell-based. Put shortly: as §1
For a further series, the species on record is Homo sapiens. The series can be described thus: Binding affinity to human breast cancer tissue at 10 uM after 1 hr by two-photon confocal microscopic analysis. Format: functional. The method, boiled down: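 Breast cancer tissue sections were dewaxed and rehydrated, then given epitope retrieval for 20 min at 100 °C. They were blocked with goat serum, exposed to 10 µM compound or dansyl ethylenediamine control for 1 h at room temperature, washed and mounted. Dansyl fluorescence was imaged.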

T1 sequence (Q00535 whole entry): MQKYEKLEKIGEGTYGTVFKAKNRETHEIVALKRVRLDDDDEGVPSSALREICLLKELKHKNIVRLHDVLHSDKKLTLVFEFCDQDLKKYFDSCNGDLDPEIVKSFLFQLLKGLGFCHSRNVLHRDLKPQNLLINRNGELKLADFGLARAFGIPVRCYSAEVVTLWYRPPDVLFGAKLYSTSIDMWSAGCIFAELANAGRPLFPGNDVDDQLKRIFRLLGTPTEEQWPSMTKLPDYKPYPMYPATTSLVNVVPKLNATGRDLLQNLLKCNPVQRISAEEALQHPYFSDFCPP
T1 sequence (Q15078 99-307 partner limits assumed): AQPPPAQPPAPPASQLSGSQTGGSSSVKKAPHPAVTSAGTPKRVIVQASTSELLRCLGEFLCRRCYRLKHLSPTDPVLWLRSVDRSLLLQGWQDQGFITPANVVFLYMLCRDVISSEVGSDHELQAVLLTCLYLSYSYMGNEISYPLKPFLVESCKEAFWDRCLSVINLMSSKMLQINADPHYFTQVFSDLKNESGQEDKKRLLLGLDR

In the case of `CC(C)[C@H](CO)Nc1nc(Nc2ccc(C(=O)NCCNS(=O)(=O)c3cccc4c(N(C)C)cccc34)c(Cl)c2)c2ncn(C(C)C)c2n1`, the outcome in the series on MCF7 [1], with MDA-MB-231 [2], in the series with MDA-MB-231 [5], with MDA-MB-231 [6], in the series with MDA-MB-231 [12] and with MDA-MB-231 [13] was Active. The result in the series listed under Homo sapiens was Active. Moreover, the values for the inhibition in [3] and in series [7] were 66% and 75%, respectively. In addition, the IC50 (commonly the concentration at which inhibition is half-maximal) in the series with MCF7 [4] worked out at 10 µM; in the series on MCF7 [8] it was 4.5 µM. In addition, the viability at 10 µM in the series on MCF7 [9] was 48.9%. The Activity with MCF7 [10] was 23.47%; in the series on MCF7 [11], “Active”.
